Measured values as given in PubChem BioAssay AID623890 (Vanderbilt Specialized Chemistry Center, 2012).

Target: Metabotropic glutamate receptor 5 (Rattus norvegicus) (UniProt P31424)
Test: mGlu5 glutamate response modulation check – cell-based, rat, calcium flux, Fluo-4, selectivity assay for mGlu4 lead optimization, profiling panel (AID 623890)
Settings: rat mGlu5 cells, Fluo-4 calcium flux, glutamate CRC shift, at 10 µM
Method in brief: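 System: rat mGlu5-expressing cells. Medium: HEPES- and probenecid-buffered HBSS, pH 7.3. Signal: Fluo-4 calcium fluorescence, excitation 470 nm, emission 540 nm. Incubation: ~2.5 min compound pre-incubation, ~3 min post-agonist read. Read-out: peak post-agonist fluorescence rise, normalized to baseline and pre-agonist point, four-parameter logistic fit. Doses: single compound dose, 10 µM final.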

Metabotropic glutamate receptor 5 (Rattus norvegicus), sequence (P31424 whole entry, looked up): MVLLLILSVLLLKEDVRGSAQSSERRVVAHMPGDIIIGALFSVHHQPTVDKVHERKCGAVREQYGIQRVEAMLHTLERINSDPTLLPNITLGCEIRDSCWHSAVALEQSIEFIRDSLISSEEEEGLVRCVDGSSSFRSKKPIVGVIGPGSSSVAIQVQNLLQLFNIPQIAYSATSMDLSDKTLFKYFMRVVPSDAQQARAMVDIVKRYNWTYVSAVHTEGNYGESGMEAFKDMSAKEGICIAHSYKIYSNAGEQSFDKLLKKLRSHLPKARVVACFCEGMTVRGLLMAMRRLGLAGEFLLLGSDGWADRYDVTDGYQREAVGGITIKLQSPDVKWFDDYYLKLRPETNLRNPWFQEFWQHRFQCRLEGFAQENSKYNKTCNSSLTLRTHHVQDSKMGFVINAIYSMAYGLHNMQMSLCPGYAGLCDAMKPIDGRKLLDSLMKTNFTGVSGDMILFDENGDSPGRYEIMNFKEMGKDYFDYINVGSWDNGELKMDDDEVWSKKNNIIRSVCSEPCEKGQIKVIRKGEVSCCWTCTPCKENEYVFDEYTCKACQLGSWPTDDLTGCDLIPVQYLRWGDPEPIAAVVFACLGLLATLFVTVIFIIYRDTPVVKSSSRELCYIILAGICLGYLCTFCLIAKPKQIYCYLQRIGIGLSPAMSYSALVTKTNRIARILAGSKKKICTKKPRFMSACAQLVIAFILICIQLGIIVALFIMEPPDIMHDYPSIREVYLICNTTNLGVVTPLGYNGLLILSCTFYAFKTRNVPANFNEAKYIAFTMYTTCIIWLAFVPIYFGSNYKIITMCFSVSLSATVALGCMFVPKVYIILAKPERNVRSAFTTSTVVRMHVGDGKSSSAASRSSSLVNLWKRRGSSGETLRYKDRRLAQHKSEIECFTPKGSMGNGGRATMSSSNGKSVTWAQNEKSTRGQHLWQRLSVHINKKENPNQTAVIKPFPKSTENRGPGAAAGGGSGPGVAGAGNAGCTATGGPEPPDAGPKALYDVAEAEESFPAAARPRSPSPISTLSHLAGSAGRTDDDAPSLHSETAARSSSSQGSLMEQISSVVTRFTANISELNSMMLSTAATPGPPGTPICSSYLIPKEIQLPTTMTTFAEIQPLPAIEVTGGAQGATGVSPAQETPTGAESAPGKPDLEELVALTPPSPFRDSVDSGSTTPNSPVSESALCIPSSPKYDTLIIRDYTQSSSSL

Work on `O=C(Nc1cccc(Cl)c1)c1ccccn1` yielded a fold shift of glutamate EC50 of 0.304 and a max response (measured here: glutamate max response with compound) of 74%.
